Data published in ChEMBL document CHEMBL4376862, “Synthesis and evaluation of novel chlorophyll a derivatives as potent photosensitizers for photodynamic therapy” (Eur J Med Chem, 2020).
pIC50: −log10 of the molar value. The source made the active and inactive calls. No cut-off for these calls is given here.

How the values were obtained:
Mus musculus [1] = test: Phototoxicity in ICR mouse assessed as ear weight at 0.45 mg/kg, iv followed by 10 mW/cm2 light irradiation for 10 mins at 1 day after drug challenge measured after 1 day of light irradiation (reference value: 12.6 +/- 1.2 mg); assay type: organism-based; conditions: in vivo
A549 [2] = test: Photodynamic antitumor activity against human A549 cells xenografted in BALB/c nude mouse at 0.15 mg/kg, iv followed by laser light irradiation at 120 J/cm2 measured after 14 days; assay type: functional, organism-based
Method in brief: (§1)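 Male BALB/c nude mice (5–6 weeks, 14–16 g) given 2×10^6 A549 cells s.c. in 0.2 mL PBS; at 6–7 mm tumors randomized into ten groups; drug via tail vein, 650 nm diode laser 120 J/cm2 at 180 mW/cm2 24 h later; caliper volume a×b²/2, followed 14 days.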

A549 [3] = test: Phototoxicity against human A549 cells assessed as reduction in cell proliferation irradiated with 1 J/cm2 of 650 nanometer laser light preincubated for 24 hrs measured after 48 hrs by MTT assay; assay type: functional, cell-based; conditions: A549, light or radiation study
Method in brief: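 A549 cells seeded 5×10^4 cells/100 µL per well, given […] for 24 h, then 650 nm semiconductor laser at 1 J/cm2 (25 mW/cm2, 40 s); MTT 4 h, absorbance 570 nm; viability vs control; triplicate, mean ± SD.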

[4] = Drug uptake in human A549 cells incubated upto 24 hrs by fluorescence spectrophotometer analysis; assay type: ADME, cell-based; conditions: a549, 24 h
Method in brief: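 A549 cells (F-12K, 10% FBS, 37 °C, 5% CO2) grown in 24 wells and exposed to photosensitizer for 0.5, 1, 2, 4, 8, 12 or 24 h; cells harvested by digestion, fluorescence read on a spectrophotometer.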

Mus musculus [5] = test: Phototoxicity in ICR mouse assessed as change in exposed neck skin 0.45 mg/kg, iv in presence of 10 mW/cm2 light irradiation for 10 mins upto 7 days measured after 1day of light irradiation by H and E staining based microscopic analysis; assay type: organism-based; conditions: in vivo
Mus musculus [6] = test: Phototoxicity in ICR mouse assessed as change in skin of the backs 0.45 mg/kg, iv in presence of 10 mW/cm2 light irradiation for 10 mins upto 7 days measured after 1 day of light irradiation by H and E staining based microscopic analysis; assay type: organism-based; conditions: in vivo
Cavia porcellus = test: Phototoxicity in guinea pig assessed as change in back skin weight 4.5 mg/kg, iv followed by 10 mW/cm2 light irradiation for 10 mins measured after 1day of light irradiation (reference value: 72.4 +/- 3.1 mg); assay type: organism-based; conditions: in vivo, 24 h
A549 [7] = test: Induction of apoptosis in human A549 cells assessed as early apoptotic cell incubated for 4 hrs under dark condition by annexin V-FITC and propidium iodide staining based flow cytometric analysis (reference value: 0.07%); conditions: a549, 4 h
[8] = Induction of ROS generation in DMF solution assessed as ROS quantum yield at 2 uM followed by irradiation measured every 10 secs by spectrophotometric analysis; assay type: functional
A549 [9] = test: Induction of apoptosis in human A549 cells assessed as necrotic cell in presence of 1J/cm2 light irradiation measured after 4 hrs by annexin V-FITC and propidium iodide staining based flow cytometric analysis (reference value: 0.00%); assay type: functional
Method in brief: (§2)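 After PDT at 1 J/cm2, A549 cells collected 4 h later, stained with annexin V-FITC and propidium iodide per kit instructions; flow cytometry with at least 10,000 events per sample.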

[10] = Drug uptake in BALB/c nude mouse xenografted with A549 cells assessed as drug level in brain at 0.3 mg/kg, iv measured at 12 hrs by fluorescence assay; assay type: ADME, organism-based; conditions: in vivo
Method in brief: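 A549 tumor-bearing mice dosed via tail vein (1 mg/kg in methods; 0.3 mg/kg in text) at tumors ~150–170 mm3, n = 3; whole-body imaging 0–24 h; at 6 and 12 h mice killed, heart, liver, spleen, lung, kidney, brain, tumor imaged ex vivo, excitation 420 nm, emission 650 nm.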

[11] = Drug localization in mitochondria of human A549 cells at 1 uM after 4 hrs by mito-tracker green based fluorescence microscopic method; assay type: ADME; conditions: a549, 4 h
Method in brief: (§3)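 A549 cells on coverslips at 1×10^4 cells/mL exposed to […] (so in the source) photosensitizer in complete medium for 4 h, washed, fixed in 4% paraformaldehyde 20 min, then probed 30 min at 37 °C with Mito-Tracker Green, Lyso-Tracker Blue or ER-Tracker Green; fluorescence microscopy, three repeats, minimal ambient light.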

[12] = Dark toxicity in human A549 cells assessed as reduction in cell viability incubated under dark for 24 hrs measured after 48 hrs by MTT assay; assay type: cell-based; conditions: read-out: TC50
Method in brief: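 A549 cells seeded at 5×10^4 cells/100 µL per well for 24 h, treated in the dark with […] (so in the source) for 24 h; MTT added 4 h, absorbance 570 nm, 48 h later; viability as OD treated/OD control; triplicate, mean ± SD.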

A549 [13] = test: Induction of apoptosis in human A549 cells assessed as late apoptotic cell incubated for 4 hrs under dark condition by annexin V-FITC and propidium iodide staining based flow cytometric analysis (reference value: 0.05%); conditions: a549, 4 h
A549 [14] = test: Photodynamic antitumor activity against human A549 cells xenografted in BALB/c nude mouse assessed as increase in tumor tissue damage at 0.3 mg/kg, iv incubated for 24 hrs followed by laser light irradiation at 120 J/cm2 measured up to 14 days; assay type: functional, organism-based; method in brief: as §1
[15] = Octanol/water partition coefficient, logP of compound by shake flask method; assay type: physicochemical
Method in brief: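 Shake-flask method: equilibrium concentrations in octanol and water measured by UV-vis absorbance; log P taken as log of octanol/water concentration ratio (mg/L).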

A549 [16] = test: Induction of apoptosis in human A549 cells assessed as late apoptotic cell in presence of 1J/cm2 light irradiation measured after 4 hrs by annexin V-FITC and propidium iodide staining based flow cytometric analysis (reference value: 0.05%); assay type: functional; method in brief: as §2
Mus musculus [17] = test: Phototoxicity in ICR mouse assessed as ear weight at 0.45 mg/kg, iv followed by 10 mW/cm2 light irradiation for 10 mins at 5 days after drug challenge measured after 1 day of light irradiation (reference value: 12.9 +/- 1.4 mg); assay type: organism-based; conditions: in vivo
A549 [18] = test: Photodynamic antitumor activity against human A549 cells xenografted in BALB/c nude mouse assessed as reduction in tumor volume at 0.3 mg/kg, iv incubated for 24 hrs followed by laser light irradiation at 120 J/cm2 measured up to 14 days; assay type: functional, organism-based; method in brief: as §1
A549 [19] = test: Photodynamic antitumor activity against human A549 cells xenografted in BALB/c nude mouse assessed as survival time at 0.3 mg/kg, iv incubated for 24 hrs followed by laser light irradiation at 120 J/cm2 measured up to 70 days; assay type: functional, organism-based
Method in brief: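 Nude mice bearing A549 xenografts, 0.3 mg/kg drug i.v. then 650 nm laser 120 J/cm2 at 180 mW/cm2 after 24 h; survival shown as Kaplan-Meier with log-rank test, n = 5.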

A549 [20] = test: Photodynamic antitumor activity against human A549 cells xenografted in BALB/c nude mouse assessed as decrease in tumor weight at 0.3 mg/kg, iv followed by laser light irradiation at 120 J/cm2 measured after 14 days; assay type: functional; method in brief: as §1
[21] = Drug localization in endoplasmic reticulum of human A549 cells at 1 uM after 4 hrs by DiOC6(3) ER-tracker green based fluorescence microscopic method; assay type: ADME, subcellular; conditions: a549, 4 h; method in brief: as §3

Row | Drug uptake [4] | Drug uptake [10] | Drug uptake [11] | logP [15] | Structure (SMILES) | Activity (Mus musculus [1]) | Activity (A549 [2]) | pIC50 (A549 [3]) | Activity (Mus musculus [5]) | Activity (Mus musculus [6]) | Activity (Cavia porcellus) | Activity (A549 [7]) | Ratio [8] | Activity (A549 [9]) | CC50 at 24 h [12] | Activity (A549 [13]) | Activity (A549 [14]) | Activity (A549 [16]) | Activity (Mus musculus [17]) | Activity (A549 [18]) | Activity (A549 [19]) | other results
1 | Active | Not Active | Active | 1.59 | CCC1=C(C)c2cc3[nH]c(cc4nc(c5c6[nH]c(cc1n2)c(C)c6C(=O)C5)[C@@H](CCC(=O)NCC(=O)CCC(=O)O)[C@@H]4C)c(C)c3C(C)OCCO (some centres undefined) | 13.3 mg | Active | 6.00 | Non-Toxic | Non-Toxic | 74.3 mg | 4.63% | 1.35 | 0.7% | 8.88 µM | 4.7% | Active | 67.73% | 12.9 mg | Active | Active | Activity (A549 [20]): 0.0296 g; Drug uptake [21]: Active
2 | Active | Not Active | Active | 2.36 | CCCCOC(C)c1c(C)c2cc3nc(c4c5[nH]c(cc6nc(cc1[nH]2)C(C)=C6CC)c(C)c5C(=O)C4)[C@@H](CCC(=O)NCC(=O)CCC(=O)O)[C@@H]3C (some centres undefined) | 12.9 mg | Active | 6.64 | Non-Toxic | Non-Toxic | 75.2 mg | 3.16% | 1.56 | 10.92% | 2.01 µM | 4.78% | Active | 83.88% | 13.5 mg | Active | Active | Activity (A549 [20]): 0.0138 g; Drug uptake [21]: Active
